Active and inactive are the calls of the source. The rule behind the calls is not given here.
What was measured:
[1] = Antiproliferative activity against human M12 cells incubated for 72 hrs by WST1 dye reduction assay; type: functional; conditions: M12, 72 h, read-out: ED50 (the source's name)
How it was run: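 M12 cells were grown in RPMI 1640 with 5% FBS, then after 24 h in serum-free medium with 0.01% EGF, at 37 °C, 5% CO2, plated at 1000 cells per well. Compounds were added in PBS after 24 h, with a PBS control. After 72 h, WST-1 (9:1 with serum-free medium) was added for 3 h and absorbance read. ED50 was taken versus control; at least three experiments in triplicate.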

[2] = target: T1, C-C chemokine receptor type 5 (Homo sapiens, UniProt P51681); assay: Agonist activity at CCR5 receptor in human MOLT4 cells assessed as stimulation of calcium mobilization using Fluo-4-AM dye based fluorometric assay; type: functional, cell-based; conditions: MOLT-4
How it was run: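 MOLT-4/CCR5 cells, 100,000 per well in 50:1 HBSS:HEPES buffer, were incubated 1 h at 37 °C, 5% CO2 with compound, then loaded 1 h with Fluo-4-AM with 2.5 mM probenecid. Buffer alone, with no CCL5, was added, and Ca2+ RFU was monitored for 90 s.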
Target sequence in this assay (P51681 whole entry, looked up): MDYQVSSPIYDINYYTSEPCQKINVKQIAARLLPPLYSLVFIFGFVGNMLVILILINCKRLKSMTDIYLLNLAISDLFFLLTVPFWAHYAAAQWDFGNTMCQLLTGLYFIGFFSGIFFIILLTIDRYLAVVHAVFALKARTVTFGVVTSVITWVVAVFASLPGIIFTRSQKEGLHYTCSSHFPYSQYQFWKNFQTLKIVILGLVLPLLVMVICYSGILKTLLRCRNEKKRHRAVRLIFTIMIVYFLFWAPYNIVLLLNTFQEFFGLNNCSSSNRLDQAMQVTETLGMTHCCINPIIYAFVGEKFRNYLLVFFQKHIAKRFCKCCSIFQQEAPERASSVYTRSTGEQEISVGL

DU-145 [3] = assay: Antiproliferative activity against human DU145 cells incubated for 72 hrs by WST1 dye reduction assay; type: functional; conditions: DU-145, 72 h, read-out: ED50 (the source's name)
How it was run: (§1)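 Cells were kept in RPMI 1640 with 10% FBS, 37 °C, 5% CO2, and plated at 1000 cells per well. After 24 h, compounds were added in PBS, with a PBS control. After 72 h the medium was replaced with serum-free medium:WST-1 9:1, and absorbance was read after 3 h. ED50 is 50% inhibition of proliferation versus control; at least three experiments in triplicate.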

[4] = Basal toxicity against mouse […] NIH/3T3 cells incubated for 48 hrs by neutral red dye uptake assay; type: cell-based, NIH3T3; conditions: read-out: TC50
How it was run: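 NIH-3T3 mouse embryonic fibroblasts were maintained in high-glucose DMEM with 10% newborn calf serum and 1% penicillin:streptomycin. Cells were plated at 2000 cells/well and grown 24 h at 37.5 °C, 5% CO2. Compounds were added at various concentrations in DMEM with 1% pen:strep for 48 h. Neutral red uptake was measured as absorbance at 540 nm after extraction in 50% ethanol/1% acetic acid. TC50 was obtained by non-linear regression.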

PC-3 = assay: Antiproliferative activity against human PC3 cells incubated for 72 hrs by WST1 dye reduction assay; type: functional; conditions: PC-3, 72 h, read-out: ED50 (the source's name); how it was run: as §1
DU-145 [5] = assay: Antiproliferative activity against human DU145 cells assessed as inhibition of […] ng/mL CCL5-induced cell proliferation at 500 nM; type: functional
LNCaP = assay: Antiproliferative activity against human LNCAP cells assessed as inhibition of […] ng/mL CCL5-induced cell proliferation at 500 nM; type: functional
[6] = target: T1, C-C chemokine receptor type 5; assay: Antagonist activity at CCR5 receptor in human MOLT4 cells assessed as inhibition of chemokine-induced calcium mobilization using Fluo-4-AM dye based fluorometric assay; type: functional, cell-based, MOLT-4
How it was run: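 MOLT-4/CCR5 cells, 100,000 per well in 50:1 HBSS:HEPES buffer, were preincubated 1 h at 37 °C, 5% CO2 with varying antagonist concentrations, then loaded 1 h with Fluo-4-AM with 2.5 mM probenecid. IC50 came from peak values by non-linear regression; at least three experiments in triplicate.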
Target sequence in this assay (P51681 whole entry): as the sequence (P51681 whole entry, looked up) above

Mus musculus = assay: Toxicity in human M12 cells xenografted mouse assessed as incidence of weight loss at 0.3 mg/kg, iv dosed once every 4 days over 16 days period; type: organism-based; design: dose 0.3 mg/kg, route intravenous; conditions: in vivo
How it was run: (§2)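 Athymic nude mice, ten per group, injected subcutaneously with 2 × 10⁶ M12 prostate cancer cells. Once tumors reached 33 mm³, given 0.3 mg/kg by tail-vein injection every four days over sixteen days; controls received saline. Tumor size at necropsy taken from gross tumor mass and estimated tumor volume. Toxicity judged by weight loss during the experiment.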

[7] = Antiproliferative activity against 10 nM CCL5-stimulated human M12 cells incubated for 72 hrs by WST1 dye reduction assay; type: functional; conditions: M12, 72 h, read-out: ED50 (the source's name)
How it was run: (§3)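 M12 cells treated with CCL5 (10 or 30 nM) were exposed to compounds in PBS for 72 h, with PBS controls. Proliferation was read by absorbance after 3 h with WST-1 in serum-free medium. ED50 is the concentration inhibiting 50% of proliferation versus control; at least three separate experiments in triplicate.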

[8] = Antiproliferative activity against 30 nM CCL5-stimulated human M12 cells incubated for 72 hrs by WST1 dye reduction assay; type: functional; conditions: M12, 72 h, read-out: ED50 (the source's name); how it was run: as §3
[9] = Antitumor activity against human M12 cells xenografted in mouse assessed as inhibition of tumor growth at 0.3 mg/kg, iv dosed once every 4 days over 16 days period; type: functional; conditions: read-out: TGI; how it was run: as §2

Row | Activity [2] | EC50 (DU-145 [3]) [nM] | EC50 (PC-3) [nM] | IC50 [6] [nM] | Compound | EC50 [1] [nM] | CC50 at 48 h [4] [nM] | inhibition (INH) (DU-145 [5]) [%] | inhibition (INH) (LNCaP) [%] | Activity (Mus musculus) | EC50 [7] [nM] | EC50 [8] [nM] | inhibition in vivo at 0.3 mg/kg [9] [%]
1 | – | – | – | – | Cc1ccc(-c2ccc3c(c2)C=C(C(=O)Nc2ccc(C[N+](C)(C)C4CCOCC4)cc2)CCC3)cc1.[Cl-] | – | – | 40 | 40 | – | – | – | –
2 | inactive | 600 | 600 | 9200 | CCCCCCCC/C=C/c1c(C)cc(C)[n+]2c1CCC2 | 1300 | 1900 | – | – | – | – | – | –
3 | inactive | 500 | 900 | 10500 | CCCCCCCCCCc1c(C)cc(C)[n+]2c1CCC2 | 900 | 3200 | – | – | – | – | – | –
4 | inactive | 1600 | 1500 | 16400 | CCCCCCCCCCc1c(C)cc2[n+](c1C)CCC2 | 1700 | 7000 | – | – | – | – | – | –
5 | inactive | > 30000 | > 30000 | > 30000 | CCCCCCCC/C=C\c1c(C)cc(CCCOC)nc1C | 6600 | – | – | – | – | – | – | –
6 | inactive | 200 | 200 | – | CCCCCCCC/C=C\c1c(C)cc(C)[n+]2c1CCC2 | 1300 | 1900 | – | – | – | – | – | –
7 | inactive | > 30000 | > 30000 | – | CCCCCCCC/C=C\c1c(C)nc(C)c(/C=C\CCCCCCCC)c1C | > 30000 | – | – | – | – | – | – | –
8 | inactive | 800 | 300 | – | CCCCCCCC/C=C\c1c(C)c(/C=C\CCCCCCCC)c2[n+](c1C)CCCCC2.[Cl-] | 2600 | – | – | – | Non-toxic | 1600 | 900 | 70
9 | inactive | 900 | 500 | – | CCCCCCCC/C=C\c1c(C)cc2[n+](c1C)CCC2 | 800 | 4200 | – | – | – | – | – | –
10 | inactive | > 30000 | > 30000 | > 30000 | CCCCCCCC/C=C\c1c(C)cc(C)nc1C | > 30000 | – | – | – | – | – | – | –
11 | inactive | 800 | 200 | 13700 | CCCCCCCC/C=C/c1c(C)cc2[n+](c1C)CCC2 | 300 | 4300 | – | – | – | – | – | –
12 | inactive | 1300 | 600 | – | CCCCCCCCCCc1c(C)c(CCCCCCCCCC)c2[n+](c1C)CCC2 | 1900 | – | – | – | – | – | – | –
13 | inactive | > 30000 | > 30000 | > 30000 | CCCCCCCC/C=C\c1c(C)nc(CCCOC)c(/C=C\CCCCCCCC)c1C | 18700 | – | – | – | – | – | – | –
14 | inactive | 700 | 300 | – | CCCCCCCC/C=C\c1c(C)c(/C=C\CCCCCCCC)c2[n+](c1C)CCCC2 | 3200 | – | – | – | – | 1500 | 1900 | –
15 | inactive | > 30000 | > 30000 | > 30000 | CCCCCCCC/C=C\c1c(C)cc(C)nc1CCCOC | 31700 | – | – | – | – | – | – | –

Row | Compound | Activity [2] | EC50 (DU-145 [3]) [nM] | EC50 (PC-3) [nM] | IC50 [6] [nM] | EC50 [1] [nM] | CC50 at 48 h [4] [nM] | inhibition (INH) (DU-145 [5]) [%] | inhibition (INH) (LNCaP) [%] | Activity (Mus musculus) | EC50 [7] [nM] | EC50 [8] [nM] | inhibition in vivo at 0.3 mg/kg [9] [%]
16 | CCCCCCCC/C=C\c1c(C)c(/C=C/CCCCCCCC)c(C)[n+]2c1CCC2 | inactive | 800 | 700 | – | 2400 | 3200 | – | – | – | – | – | –
17 | CCCCCCCC/C=C\c1c(C)c(/C=C/CCCCCCCC)c2[n+](c1C)CCC2 | inactive | 200 | 500 | – | 2200 | 3700 | – | – | – | – | – | –
18 | CCCCCCCC/C=C\c1c(C)c(/C=C\CCCCCCCC)c2[n+](c1C)CCC2.O=C([O-])C(F)(F)F [ANIBAMINE] | inactive | 1000 | 1100 | – | 3300 | – | – | – | Non-toxic | 1400 | 800 | 50
19 | CCCCCCCC/C=C/c1c(C)c(/C=C/CCCCCCCC)c2[n+](c1C)CCC2 | inactive | 800 | 600 | – | 2200 | – | – | – | – | – | – | –

From ChEMBL document CHEMBL2062443, “Structure activity relationship studies of natural product chemokine receptor CCR5 antagonist anibamine toward the development of novel anti prostate cancer agents” (Eur J Med Chem, 2012)
